A selection: hits, their analogues and other compounds. The true share with any hit is near 5.8%.
IDH1 R132H inh = inhibitors of human IDH1 R132H | 70,000 tested, 0.18% active | IDH1 R132H reductase, diaphorase/resazurin fluorescence, 60 min | inhibition, % at 10 µM; in the data active = inhibition above about 34%; inconclusive = no clear call, values can overlap the other calls; inactive = below about 11%
Target sequence (O75874 whole entry R132H): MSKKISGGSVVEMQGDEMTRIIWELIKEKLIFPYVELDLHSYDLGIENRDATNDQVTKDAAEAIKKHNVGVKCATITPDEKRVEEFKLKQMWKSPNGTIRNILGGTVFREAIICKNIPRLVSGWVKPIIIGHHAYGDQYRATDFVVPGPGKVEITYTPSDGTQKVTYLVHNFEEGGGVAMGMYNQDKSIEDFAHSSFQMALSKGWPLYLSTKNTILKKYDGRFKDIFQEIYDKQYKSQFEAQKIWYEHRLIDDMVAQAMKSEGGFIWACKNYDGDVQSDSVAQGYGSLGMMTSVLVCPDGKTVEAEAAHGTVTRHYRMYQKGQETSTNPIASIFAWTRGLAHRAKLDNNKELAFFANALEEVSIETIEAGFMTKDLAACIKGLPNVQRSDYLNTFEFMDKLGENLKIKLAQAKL
T cruzi growth-1 = T. cruzi proliferation inhibition | inhibition, % at 8.34 µM | 77,000 tested, 5.9% active | T. cruzi beta-gal in NIH3T3, GalScreen luminescence, 90 h;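 active = mean inhibition above about 93%, with at least 55% of replicates each passing it, limit read from the data, passing the limit was not always enough; inconclusive = only one of those two conditions holds; inactive = neither condition holds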
KDM4C inh = blocks human GASC-1 (KDM4C) demethylase activity | Q9H3R0 | GST-KDM4C 2-372, H3K9me3 peptide, LANCE TR-FRET | inhibition, % at 12.5 µM | 96,000 tested, 0.15% active | AID 720574;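 active = mean replicate inhibition above about 25%, with at least 55% of replicates also reaching it, limit read from the data, passing the limit was not always enough; inconclusive = only one of those two conditions met; inactive = neither condition met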
Target sequence (Q9H3R0 2-372 limits assumed): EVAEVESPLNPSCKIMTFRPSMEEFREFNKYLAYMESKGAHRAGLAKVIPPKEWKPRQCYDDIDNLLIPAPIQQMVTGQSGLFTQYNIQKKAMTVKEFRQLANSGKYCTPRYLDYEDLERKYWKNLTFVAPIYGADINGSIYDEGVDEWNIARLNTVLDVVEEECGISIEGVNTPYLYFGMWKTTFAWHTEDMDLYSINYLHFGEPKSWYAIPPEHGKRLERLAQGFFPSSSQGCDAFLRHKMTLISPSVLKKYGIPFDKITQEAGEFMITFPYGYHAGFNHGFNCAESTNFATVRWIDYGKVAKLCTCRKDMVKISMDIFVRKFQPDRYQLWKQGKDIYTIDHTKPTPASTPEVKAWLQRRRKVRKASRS
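Test system – GST-tagged GASC-1 (JMJD2C) catalytic fragment, aa 2-372 · Medium – HEPES buffer, pH 7.5, plus ascorbate · Reagent – H3K9me3 peptide with Fe(II)/2OG · Compound – one test concentration per compound · Timing – 30 min reaction, 60 min detection, RT · Technique – TR-FRET with Eu antibody and ULight streptavidin, EDTA stop · Read-out basis – inhibition from TR-FRET ratio decrease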
Pf Dd2 growth = blocks growth of Plasmodium falciparum Dd2 parasites; P. falciparum Dd2 growth, SYBR Green, 72 h; hits give low values; activity change, % at 10 µM; 94,000 tested, 2.3% active; AID 1159554; in the data active = activity change below about -80%; inconclusive = no clear call, values can overlap the other calls
T cruzi growth-2 = inhibitors of T. cruzi proliferation; AID 651739; inhibition, % at 8.35 µM; T. cruzi beta-gal in NIH3T3, GalScreen luminescence, 90 h; shares compounds with T cruzi growth-1; 5,600 tested, 72% active;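 active = mean replicate inhibition above about 95% and at least 55% of replicates individually reaching it, limit read from the data; inconclusive = only one of the two criteria is met; inactive = neither criterion is met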
T cruzi growth-3 = blocks T. cruzi growth in NIH3T3 host cells; T. cruzi beta-gal in NIH3T3, GalScreen luminescence, 90 h; shares compounds with T cruzi growth-1; inhibition, % at 2.09 µM; 5,600 tested, 21% active;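 active = mean inhibition above about 95%, with at least 55% of replicates also reaching it, limit read from the data; inconclusive = meets just one of the two conditions; inactive = meets neither condition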
NIH3T3 tox = kills mouse NIH/3T3 fibroblasts. NIH/3T3 viability, CellTiter-Glo ATP luminescence, 90 h. AID 651742. 5,600 tested, 14% active. cytotoxicity (signal decrease), % at 8.35 µM. shares compounds with T cruzi growth-1;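 active = mean signal decrease across replicates above about 35% based on untreated-well scatter, with enough replicates individually passing, limit read from the data; inconclusive = no rule stated though some were filed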
3T3 cytotox 2 = cytotoxicity in mouse NIH/3T3 fibroblasts | 5,600 tested, 56% active | NIH/3T3 viability, CellTiter-Glo ATP luminescence, 90 h | inhibition, % at 24.9 µM | AID 651744 | shares compounds with T cruzi growth-1;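 active = mean loss of cell viability signal at or above a set limit, and enough replicates individually reaching it; inconclusive = meets only the mean limit or only the replicate share; inactive = meets neither condition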
Each line names hits and unclear results; the compound was inactive in the other large screens (follow-up assays come after a bar, where shown).

Cc1cccc(-c2ccc([C@@H]3[C@@H](CO)N4CCCCN(CCC(F)(F)F)C[C@@H]34)cc2)c1	none (no result: IDH1 R132H inh)
Cc1ccc(-c2ccc3c(c2)O[C@H](CN(C)Cc2cccnc2)[C@H](C)CN([C@@H](C)CO)S3(=O)=O)cc1	T cruzi growth-1 108 | T cruzi growth-2 97 | T cruzi growth-3 inactive | NIH3T3 tox 46 | 3T3 cytotox 2 95
C/C=C/c1ccc([C@H]2[C@@H](CO)N(CC3CC3)C23CN(S(=O)(=O)CC)C3)cc1	none (no result: IDH1 R132H inh, T cruzi growth-1)
CCCN(C)C[C@@H]1Oc2cc(C#Cc3cccc(F)c3)ccc2S(=O)(=O)N([C@H](C)CO)C[C@@H]1C	T cruzi growth-1 108 (no result: Pf Dd2 growth) | T cruzi growth-2 107 | T cruzi growth-3 inactive | NIH3T3 tox inactive | 3T3 cytotox 2 106
COc1cccc(S(=O)(=O)N2CCCCN3[C@H](CO)[C@@H](c4ccc(C#CC5CC5)cc4)[C@@H]3C2)c1	T cruzi growth-1 inconclusive (no result: IDH1 R132H inh) | T cruzi growth-2 107 | T cruzi growth-3 100 | NIH3T3 tox inactive | 3T3 cytotox 2 inactive
C[C@H]1CN([C@@H](C)CO)C(=O)c2cc(C3=CCCC3)cnc2O[C@H]1CN(C)C(=O)C1CCOCC1	none (no result: IDH1 R132H inh, T cruzi growth-1)
O=C(C[C@@H]1CC[C@@H]2[C@H](COC[C@H](O)CN2CC2CCCCC2)O1)NCc1ccc(F)cc1	T cruzi growth-1 inconclusive (no result: IDH1 R132H inh, Pf Dd2 growth) | T cruzi growth-2 inactive | T cruzi growth-3 inactive | NIH3T3 tox inactive | 3T3 cytotox 2 inactive
Cc1cccc(S(=O)(=O)N2CCCCN3[C@@H](CO)[C@H](c4ccc(-c5ccncc5)cc4)[C@@H]3C2)c1	T cruzi growth-1 98 (no result: IDH1 R132H inh) | T cruzi growth-2 107 | T cruzi growth-3 inactive | NIH3T3 tox inactive | 3T3 cytotox 2 46
O=C(C[C@@H]1CC[C@H](NC(=O)c2ccccc2)[C@@H](CO)O1)NCc1ccc(Oc2ccccc2)cc1	none
C[C@H](CO)N1C[C@H](C)[C@@H](CN(C)CC2CC2)Oc2ccc(NS(=O)(=O)c3cccs3)cc2C1=O	none
C[C@@H]1CCCCO[C@@H](CN(C)CC2CCCCC2)[C@H](C)CN([C@@H](C)CO)C(=O)c2cc(NC(=O)CCCN(C)C)ccc2O1	none (no result: IDH1 R132H inh, Pf Dd2 growth)
CCN(C[C@@H]1N[C@H](CO)[C@H]1c1ccc(C2=CCCC2)cc1)C(=O)c1ccncc1	none (no result: IDH1 R132H inh)
C[C@H](CO)N1C[C@H](C)[C@H](CN(C)S(=O)(=O)c2ccc(F)cc2)OCCCC[C@H](C)Oc2ccc(NC(=O)Nc3ccc4c(c3)OCO4)cc2C1=O	T cruzi growth-1 105.6 | T cruzi growth-2 109.4 | T cruzi growth-3 inactive | NIH3T3 tox inactive | 3T3 cytotox 2 inactive
COc1ccccc1NC(=O)N1CCCCN2[C@@H](CO)[C@@H](c3ccc(-c4ccccc4)cc3)[C@@H]2C1	T cruzi growth-1 inconclusive (no result: IDH1 R132H inh, KDM4C inh) | T cruzi growth-2 104.3 | T cruzi growth-3 inactive | NIH3T3 tox 61.1 | 3T3 cytotox 2 104.1
C[C@H](CO)N1C[C@H](C)[C@@H](CN(C)Cc2ccccc2)Oc2c(NC(=O)Nc3ccc4c(c3)OCO4)cccc2C1=O	none (no result: IDH1 R132H inh)
COc1ccc(NC(=O)Nc2ccc3c(c2)C(=O)N([C@@H](C)CO)C[C@@H](C)[C@H](CN(C)Cc2ccc(Cl)c(Cl)c2)OCCCC[C@H](C)O3)cc1	T cruzi growth-1 97 | T cruzi growth-2 99 | T cruzi growth-3 103 | NIH3T3 tox inactive | 3T3 cytotox 2 inactive
COc1cccc(S(=O)(=O)N(C)C[C@@H]2Oc3ncc(C#Cc4ccc(F)cc4)cc3C(=O)N([C@H](C)CO)C[C@@H]2C)c1	T cruzi growth-1 107.6 | T cruzi growth-2 102.8 | T cruzi growth-3 inactive | NIH3T3 tox inactive | 3T3 cytotox 2 inactive
O=C(Cn1c(=O)oc2ccccc21)Nc1cccc(C(=O)O)c1	none (no result: T cruzi growth-1, KDM4C inh, Pf Dd2 growth)
Cc1ccc(S(=O)(=O)N(C)C[C@H]2OCCCC[C@@H](C)Oc3ccc(NC(=O)Nc4ccc(C(F)(F)F)cc4)cc3C(=O)N([C@@H](C)CO)C[C@H]2C)cc1	none (no result: IDH1 R132H inh, T cruzi growth-1)
C[C@@H]1CCCCO[C@H](CN(C)C(=O)Nc2ccc(F)cc2)[C@H](C)CN([C@H](C)CO)C(=O)c2cc(NC(=O)c3ccccc3)ccc2O1	T cruzi growth-1 inconclusive, Pf Dd2 growth inconclusive (no result: IDH1 R132H inh) | T cruzi growth-2 101.8 | T cruzi growth-3 inactive | NIH3T3 tox inactive | 3T3 cytotox 2 inactive
N#C[C@@H]1[C@H](c2ccccc2C2=CCCC2)[C@@H](CO)N1S(=O)(=O)c1ccccc1	none (no result: IDH1 R132H inh, T cruzi growth-1)
COc1ccc(S(=O)(=O)N(C)C[C@@H]2Oc3ccc(NC(=O)Cc4cn(C)c5ccccc45)cc3C(=O)N([C@@H](C)CO)C[C@@H]2C)cc1	T cruzi growth-1 102 | T cruzi growth-2 inactive | T cruzi growth-3 inactive | NIH3T3 tox inactive | 3T3 cytotox 2 46
COc1ccccc1CNC(=O)C[C@H]1C[C@H]2c3cc(NC(=O)Nc4ccc(C(F)(F)F)cc4)ccc3O[C@H]2[C@H](CO)O1	T cruzi growth-1 133.8 | T cruzi growth-2 107.5 | T cruzi growth-3 inactive | NIH3T3 tox inactive | 3T3 cytotox 2 inactive
C[C@@H]1CCCCO[C@H](CN(C)Cc2ccccc2)[C@H](C)CN([C@@H](C)CO)C(=O)c2cc(NS(=O)(=O)c3cccs3)ccc2O1	none (no result: T cruzi growth-1)
O=S(=O)(c1ccc(F)cc1)N1CCCCN2[C@@H](CO)[C@H](c3ccc(C#CC4CC4)cc3)[C@@H]2C1	T cruzi growth-1 inconclusive (no result: IDH1 R132H inh) | T cruzi growth-2 109 | T cruzi growth-3 inactive | NIH3T3 tox 44 | 3T3 cytotox 2 103
CCCN1[C@H](C(=O)N(C)C)[C@@H](CO)[C@@H]2Cn3c(ccc(/C=C/c4ccccc4)c3=O)[C@@H]21	none (no result: IDH1 R132H inh, Pf Dd2 growth)
C[C@H](CO)N1C[C@H](C)[C@H](CN(C)C(=O)Nc2ccc(C(F)(F)F)cc2)Oc2ccc(NC(=O)C3CCCCC3)cc2C1=O	T cruzi growth-1 inconclusive | T cruzi growth-2 100.4 | T cruzi growth-3 inactive | NIH3T3 tox 43.8 | 3T3 cytotox 2 51.5
C[C@@H]1CN([C@H](C)CO)S(=O)(=O)c2ccc(C#Cc3ccccn3)cc2O[C@H]1CN(C)C	none (no result: T cruzi growth-1)
C[C@H]1CN([C@@H](C)CO)S(=O)(=O)c2ccc(C#CC3CCCC3)cc2O[C@H]1CN(C)Cc1cccnc1	T cruzi growth-1 116.6 (no result: IDH1 R132H inh) | T cruzi growth-2 102.7 | T cruzi growth-3 inactive | NIH3T3 tox inactive | 3T3 cytotox 2 104.3

Screens as filed in PubChem.
